Compound activity (PubChem BioAssay)
miR-122 sensor: blocks miR-122 activity in Huh7 sensor cells. AID 602342. activation (reporter increase), % at 12.5 µM. 0.3% of 340,000 active. Huh7 miR-122 Renilla luciferase sensor, 48 h; neutral wells = 0, positive control = 100;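 active means mean replicate activation score at least 90 and every replicate individually at or above 90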;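 further: higher luciferase means less miR-122 activity so hits act as miR-122 inhibitors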
PGC1a acetyl inh: lowers PGC1a acetylation signal in U2OS cells; inhibition, % at 15.6 µM; AlphaScreen anti-acetyl-lysine; with virally co-expressed GCN5 acetyltransferase; 0.17% of 350,000 active;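 active means every replicate shows inhibition of at least 40%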;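 further: 0% = neutral control wells and 100% = positive control wells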
CAL PDZ FP-1: inhibitors of human CAL PDZ peptide binding | purified CAL PDZ, TMR-peptide fluorescence polarization, 1 h | inhibition, % at 24.9 µM | Q9HD26 | 0.92% of 300,000 active | AID 602252;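 active means mean inhibition of at least 30% with at least half of replicates also reaching 30%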;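 further: 0% = DMSO neutral control and 100% = excess unlabeled competitor peptide PRC23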
CAL PDZ FP-2: inhibitors of human CAL PDZ peptide binding. AID 504414. purified CAL PDZ, TMR-peptide fluorescence polarization, 1 h. inhibition, % at 20 µM. 0.02% of 330,000 active;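 active means highest replicate inhibition of at least 40%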;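 further: plate controls were DMSO neutral control wells for no effect and unlabeled competitor peptide control wells for full effect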
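Material: tagged CAL PDZ domain; buffer or medium: 25 mM sodium phosphate pH 7.4, 150 mM NaCl, TCEP, IgG, Thesit; compound dosing: single point, 20 µM; schedule: 1 h incubation at room temperature before polarization reading; measured by: FP readout, S and P plane fluorescence; read-out basis: percent inhibition from loss of millipolarization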
ARNT TACC3 PPI: disrupts binding between human ARNT and TACC3; inhibition, % at 9.99 µM; AlphaScreen His-ARNT PAS-B/GST-TACC3 binding, luminescence; TACC3 fragment carries E629A point mutation; 0.66% of 390,000 active;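 active means mean inhibition of replicates at least 50% and at least half of replicates each reaching 50%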;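 further: 0% = complete ARNT plus TACC3 wells and 100% = ARNT alone without TACC3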
CFTR F508del cor: correctors of CFTR F508del function in bronchial epithelial cells; CFBE cells, YFP halide quenching; stimulated with forskolin plus potentiator P3; % fluorescence drop versus neutral controls; activity (quench increase), % at 7.58 µM; 0.36% of 350,000 active;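 active means mean added fluorescence quench of at least 8% versus neutral control, with both replicates also reaching 8%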;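 further: cells transiently co-express mutant CFTR-F508del with the halide-sensitive YFP; corrector assay measuring rescue of mutant channel to the surface after 24 h compound exposure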
The depositor's hits bear a star; · = not tested or not shown; [ ] = dose if it differs, or a comment. The list is not random: actives were taken first. Their share in the collection is about 1.7%.

SMILES	miR-122 sensor	PGC1a acetyl inh	CAL PDZ FP-1	CAL PDZ FP-2	ARNT TACC3 PPI	CFTR F508del cor
C[C@H]1CN([C@@H](C)CO)C(=O)c2cc(NC(=O)NC3CCCCC3)ccc2O[C@@H]1CN(C)C(=O)Nc1ccccc1	93.4*[16.7 µM]	·	·	·	6.3	-2.2
CC(C)NC(=O)N1[C@H](CO)[C@@H]2c3ccccc3N(C(=O)Nc3ccc(Cl)cc3)C[C@@H]21	-11.5[16.7 µM]	-6.9	·	·	-3.6	1.5
CCOc1ccccc1CN1CCC(n2nccc2NC(=O)C2CCCC2)CC1	-7.6	0.0	5.3	112.1*	8.3	1.3
CSc1ccccc1NC(=O)COC(=O)CCC(=O)c1ccc(F)cc1	8.5	-7.7	·	0.2	·	8.1*
C=C1C(=O)[C@]23C[C@H]1CCC2[C@@]1(C)C(C[C@@H]3O)[C@](C)(C(=O)OC)CC[C@@H]1OC(C)=O (stereo partly specified)	-25.3	103.0*	·	·	·	-2.0
O=C(NCc1ccncc1)c1cccc(S(=O)(=O)Nc2ccc(F)cc2)c1	91.4*	·	-2.2	-2.6	-2.4	0.6
O=[N+]([O-])c1cccnc1N/N=C/c1ccccc1O	0.4	-1.4	76.3*	-0.6	2.9	-1.1
O=C(C[C@H]1CC[C@H](NC(=O)c2ccccn2)[C@H](CO)O1)NCc1cccc(F)c1	·	-7.0	·	·	3.0	-1.7
COC(=O)Nc1ccc(S(=O)(=O)N2CCCCC2C(=O)O)cc1 (stereo unspecified)	·	11.1	73.1*	-0.8	2.6	1.5
Cc1ccc(S(=O)(=O)Nc2cccc3c2O[C@@H](CN(C)C(=O)Nc2cccc4ccccc24)[C@H](C)CN([C@@H](C)CO)C3=O)cc1	-4.2[16.7 µM]	0.3	·	·	·	-0.2
CC(C)c1ccc(NC(=O)c2ccc3c(c2)CCN3S(C)(=O)=O)cc1	-7.1	81.9*	1.8	-1.1	5.9	-3.3
COc1ccc(C2=Nn3c(nnc3-c3ccco3)SC2)cc1	14.3	·	-3.4	-7.6	35.4	·
CCCNC(=O)N(C)C[C@H]1Oc2cc(-c3cccnc3)ccc2S(=O)(=O)N([C@H](C)CO)C[C@H]1C	-0.9[16.7 µM]	5.5	·	·	-9.8	0.9
COc1ccc(NC(=O)Nc2ccc3c(c2)C(=O)N([C@H](C)CO)C[C@@H](C)[C@@H](CN(C)S(=O)(=O)c2ccc(OC)cc2)O3)cc1	101.4*[16.7 µM]	7.1	·	·	8.9	0.9
C#CCOCCOCCOCCNc1nc(N2CCN(C(=O)C(CCC(=O)O)n3cc(C(N)CC(C)C)nn3)CC2)nc(N2CCN(C(=O)C(Cc3cc4ccccc4[nH]3)n3cc(C(N)Cc4ccc(O)cc4)nn3)CC2)n1 (stereo unspecified)	·	·	0.8	0.4	45.5*	·
Cc1ccccc1-c1cnc(C(O)c2ccc(F)c(F)c2)[nH]1 (stereo unspecified)	92.9*	-2.5	·	·	·	-0.6
Cc1ccc(Nc2nc(N)nc(CN3CCN(Cc4ccc5c(c4)OCO5)CC3)n2)cc1Cl	-24.5	-3.0	·	-2.4	17.6	·
COc1ccc(NC(=O)NC[C@H]2CC[C@H]3[C@H](CN3Cc3ccccc3C(=O)O)O2)cc1	·	·	·	·	·	1.8
Oc1cc(NCc2ccc(Cl)cc2)cc2cccnc12	-4.4	5.6	-1.4	-0.1	36.7*	2.5
CCCCOc1ccc(C(=O)CCN2CCCCC2)cc1	-5.7	-1.3	-3.3	-0.8	-2.2	1.2
CCNc1ccc(C(=O)NN=C2CCCC2)cc1[N+](=O)[O-]	·	12.6	31.5*	0.2	0.7	1.5
O=C(OCC(=O)N1CCN(C(=O)c2ccco2)CC1)c1cncc(Br)c1	-9.6	-6.4	35.5*	0.9	-16.4	-6.4
COc1cc(C(=O)NC(=S)NNC(=O)c2cnccn2)cc(OC)c1OC	-3.1	1.2	-1.0	-2.6	65.0*	·
COc1cc(S(=O)(=O)NCc2cccnc2)c(OC)cc1Br	108.2*	-2.8	-3.0	-1.0	1.3	·
CC(C)N(Cc1ccccc1)C(=O)CN1c2cccc3cccc(c23)S1(=O)=O	4.9	23.2	-5.9	-0.4	-2.7	-1.1
NNC(=O)c1ccc(COc2cccc3ccccc23)o1	4.3	2.5	-7.8	-0.9	-5.0	3.8
COc1cccc(/C=N/NC(=O)CCn2nnc3ccccc32)c1	5.9	2.5	2.0	-0.7	8.8	0.0
C[C@H]1CN([C@@H](C)CO)C(=O)c2cc(C#CCC3CCCC3)cnc2O[C@H]1CN(C)Cc1ccccn1	12.5[16.7 µM]	-9.2	·	·	·	3.7
CCOC(=O)C1=C(C)NC(C)=C(C(=O)OCC)C1c1ccc(Br)o1	-2.8	-6.9	178.6*	-1.6	0.4	-2.3
